Calls of active or inactive are those of the source. No cut-off for these calls is given here.
Columns and labels:
MCF7 [1] = assay: Induction of apoptosis in human MCF7 cells assessed as cell membrane rupture at 10 uM after 24 hrs by fluorescence microscopy; assay type: functional, cell-based
Procedure, shortened: (§1)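 MCF-7 cells seeded at 5 × 10^4 per well, exposed to compound at 10 μM for 24 h, then imaged by fluorescence microscopy for intracellular fluorescence and morphology.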

[2] = Stabilization of c-myc G-quadruplex DNA (unknown origin) assessed as reduction in Taq polymerase-mediated 5' to 3' extension at 10 to 40 uM by PCR stop assay
Procedure, shortened: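 PCR-stop assay in 1× PCR buffer with c-myc G4 DNA primer pair (10 pM each), dNTPs 0.16 mM, Taq 2.5 U and compound over 0–250 μM. Cycling: 94 °C 3 min, then 30 cycles of 94/58/72 °C for 30 s each. Products run on 15% native PAGE in TBE and silver stained.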

[3] = Binding affinity to c-myc G-quadruplex DNA (unknown origin) assessed as reduction in DNA CD signal strengths […] by CD spectroscopy; set-up: scale not given: the % may be the effect or the level left
Procedure, shortened: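 CD of pre-folded c-myc G4 DNA (2 × 10^-6 M) in Tris-KCl buffer pH 7.2, 1 cm cell. Ligand added from 1 mM stock every 3 min, final range (0–118) × 10^-6 M.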

MDA-MB-231 = assay: Growth inhibition of human MDA-MB-231 cells after 72 hrs ny MTT assay; assay type: functional, cell-based; settings: MDA-MB-231, 72 h
Procedure, shortened: (§2)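 MTT viability assay. Cells seeded at 3 × 10^3 per well and allowed 24 h, then treated 72 h with a concentration series from 1 mM DMSO stocks. MTT (5 mg/ml in PBS) added for 5 h, formazan dissolved in DMSO, absorbance read at 570 nm.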

MCF7 [4] = assay: Induction of cell shrinking in human MCF7 cells at 10 uM after 24 hrs by fluorescence microscopy; assay type: functional, cell-based; procedure, shortened: as §1
[5] = Binding affinity to c-myc G-quadruplex DNA (unknown origin) assessed as hypochromism at IL absorption at 20 uM by electronic spectra titration method
Procedure, shortened: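 Titration in Tris-KCl buffer pH 7.2 with ligand held at 20 μM and G4 DNA added stepwise. 3 min incubation before each UV-vis spectrum. Hypochromism read at the intraligand band (250–300 nm).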

[6] = Drug uptake in nucleus of human MCF7 cells at 10 uM after 24 hrs by fluorescence microscopy; assay type: ADME, cell-based; settings: mcf7, 24 h; procedure, shortened: as §1
[7] = Drug uptake in cytoplasm of human MCF7 cells at 10 uM after 24 hrs by fluorescence microscopy; assay type: ADME, cell-based; settings: mcf7, 24 h; procedure, shortened: as §1
HeLa = assay: Growth inhibition of human HeLa cells after 72 hrs by MTT assay; assay type: functional, cell-based; procedure, shortened: as §2
MCF7 [8] = assay: Induction of cell membrane changes in human MCF7 cells assessed as roughening and unevening of cell membrane surface at 10 uM after 24 hrs by fluorescence microscopy; assay type: functional; procedure, shortened: as §1
[9] = Binding affinity to c-myc G-quadruplex DNA (unknown origin) assessed as increase in melting temperature by FRET assay
Procedure, shortened: (§3)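 FAM/TAMRA dual-labelled c-myc oligonucleotide (1 μM) in Tris-KCl buffer pH 7.2, annealed at 92 °C for 5 min and slowly cooled to room temperature. Compound added at varying concentrations. Fluorescence melting curves recorded on a real-time PCR system, holding each temperature 30 s before each reading. Tm shift taken relative to the no-compound control.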

MCF7 [10] = assay: Growth inhibition of human MCF7 cells after 72 hrs by MTT assay; assay type: functional, cell-based; settings: MCF7, 72 h; procedure, shortened: as §2
[11] = Binding affinity to c-myc G-quadruplex DNA (unknown origin) assessed as change in melting temperature at 1 uM by FRET assay; procedure, shortened: as §3
[12] = Binding affinity to c-myc G-quadruplex DNA (unknown origin) assessed as change in melting temperature at 3 uM by FRET assay; procedure, shortened: as §3

With `Brc1ccc(-c2nc3c4cccnc4c4ncccc4c3[nH]2)cc1` the Activity (MCF7 [1]) was “Active”, the Activity [2] was “Dose-dependent effect” and the Activity [3] was 23%. The IC50 (MDA-MB-231) was 3.6 µM, the Activity (MCF7 [4]) was “Active” and the Activity [5] was 9.4%. For the same molecule, the Drug uptake [6] was “Active”, the Drug uptake [7] was “Active” and the IC50 (HeLa) was 8.5 µM. The Activity (MCF7 [8]) was <20%, the Activity [9] was “Dose-dependent effect” and the IC50 (MCF7 [10]) was 22.9 µM. It also gave a ΔTm [11] of 3.4 °C and a ΔTm [12] of 6.4 °C.
In the case of `Brc1ccccc1-c1nc2c3cccnc3c3ncccc3c2[nH]1`, the IC50 (MDA-MB-231) is reported as 36 µM, the Drug uptake [6] is reported as “Active” and the Drug uptake [7] is reported as “Active”. The IC50 (HeLa) was 7.9 µM and the IC50 (MCF7 [10]) was 27.3 µM.
With `c1ccc(-c2nc3c4cccnc4c4ncccc4c3[nH]2)cc1` the IC50 (MDA-MB-231) was 74.2 µM, the Drug uptake [6] was “Not Active” and the Drug uptake [7] was “Not Active”. It also gave an IC50 (HeLa) of 5.1 µM and an IC50 (MCF7 [10]) of 72.6 µM.
For `O=S(=O)(O)c1ccc(-c2nc3c4cccnc4c4ncccc4c3[nH]2)cc1`, the IC50 (MDA-MB-231) was 60 µM, the Drug uptake [6] was “Not Active” and the Drug uptake [7] was “Not Active”. It also gave an IC50 (HeLa) of 62.4 µM and an IC50 (MCF7 [10]) of 184 µM.
For `O=S(=O)(O)c1ccccc1-c1nc2c3cccnc3c3ncccc3c2[nH]1`, the IC50 (MDA-MB-231) was 152 µM, the Drug uptake [6] was “Not Active” and the Drug uptake [7] was “Not Active”. For the same molecule, the IC50 (HeLa) was 240 µM and the IC50 (MCF7 [10]) was 162 µM.

From ChEMBL document CHEMBL3351432, “Microwave-assisted synthesis of phenanthroimidazole derivatives as stabilizer of c-myc G-quadruplex DNA” (Bioorg Med Chem, 2014)
